For one series, the system named is Entamoeba histolytica. The series is described as follows: Antiamoebic activity against Entamoeba histolytica HMI:IMSS after 72 hrs by microdilution method. In kind it is functional, organism-based. The gist of the method: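 E. histolytica HMI:IMSS trophozoites grown in TYIS-33 medium. Compounds dissolved in DMSO, made up to 1 mg/ml with medium, then twofold serial dilutions in 96-well plates. 1.7 × 10⁴ viable organisms/well; plates gassed with nitrogen for 10 min, 37 °C for 72 h. Cells methanol-fixed and eosin-stained, dye released with 0.1 N NaOH, OD read at 490 nm. IC50 taken from linear regression of % inhibition vs log dose.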
On the technique in general: Dilution methods test growth across graded concentrations, often in twofold steps.

The nature of series [1]: Safety index, ratio of IC50 for human kidney epithelial cells to IC50 for Entamoeba histolytica HMI:IMSS. Format: toxicity, cell-based, Epithelial cell. The conditions noted are these: read-out: Ratio IC50. The method in brief: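 Ratio computed as toxicity IC50 in human kidney epithelial cells (concentration killing 50% of cells, MTT) over protozoal IC50 against E. histolytica (concentration killing 50% of amoebae).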

Series [2] is described as follows: Cytotoxicity against human kidney epithelial cells after 44 hrs by MTT assay. Format: cell-based. As to conditions: Epithelial cell. The method in brief:
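Transformed human kidney epithelial (Graham) cells kept at 37 °C in 5% CO2. Trypsinized cells adjusted to 0.5 million cells/mL and plated with compound. After 44 h, 2 mM MTT added for a further 4 h, then DMSO added to dissolve formazan. Absorbance read at 540 nm with 690 nm reference; % viability calculated against controls.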
(Tetrazolium assays rely on reduction of a dye to a coloured formazan, in cell work by metabolically active cells.)

Among the data in ChEMBL document CHEMBL1140966, “Syntheses and evaluation of 3-(3-bromo phenyl)-5-phenyl-1-(thiazolo [4,5-b] quinoxaline-2-yl)-2-pyrazoline derivatives” (Eur J Med Chem, 2008) are IC50 and selectivity ratio values, retold here.

Where only a bound is given, the exact number is not on record here.

Consider `NC(=S)N1N=C(c2cccc(Br)c2)CC1c1ccccc1` (centres undefined), for which the midpoint of inhibition with Entamoeba histolytica, the IC50, lay at 190 nM.
On to `Clc1ccccc1C1CC(c2cccc(Br)c2)=NN1c1nc2nc3ccccc3nc2s1` (centres undefined), for which, in series [1], the selectivity ratio is above 88.2. Also, the IC50 – broadly, the concentration that gives 50% inhibition – was above 60 µM in series [2] and 680 nM in the series on Entamoeba histolytica.
On to `Cc1ccc(/C=C/C(=O)c2cccc(Br)c2)cc1`, for which half-maximal inhibition in the series with Entamoeba histolytica (IC50) was put at 2490 nM. This lies in the single-digit micromolar range.
In the series with Entamoeba histolytica, `NC(=S)N1N=C(c2cccc(Br)c2)CC1c1cccc(Cl)c1Cl` (centres undefined) showed a half-inhibitory concentration (IC50) of 560 nM.
Take `NC(=S)N1N=C(c2cccc(Br)c2)CC1c1c[nH]c2ccccc12` (centres undefined): inhibition with Entamoeba histolytica was half-maximal at 2280 nM (IC50).
Compound `CCc1ccccc1C1CC(c2cccc(Br)c2)=NN1C(N)=S` (centres undefined) yielded an IC50 in the series with Entamoeba histolytica of 2610 nM.
Take `Brc1cccc(C2=NN(c3nc4nc5ccccc5nc4s3)C(c3c[nH]c4ccccc34)C2)c1` (centres undefined): the selectivity ratio in series [1] is above 750. Also, the results for the IC50 (in series [2]; in the series with Entamoeba histolytica) were above 60 µM and 80 nM, respectively.
As to `CC(C)c1ccccc1C1CC(c2cccc(Br)c2)=NN1C(N)=S` (centres undefined), the IC50 with Entamoeba histolytica worked out at 2340 nM.
Turning to `CC(C)c1ccccc1C1CC(c2cccc(Br)c2)=NN1c1nc2nc3ccccc3nc2s1` (centres undefined), the selectivity ratio in series [1] was above 32.1. Moreover, the 50% inhibitory concentration (IC50) in series [2] was above 60 µM; in the series with Entamoeba histolytica, 1870 nM.
Take `Cc1cc(C)c(C2CC(c3cccc(Br)c3)=NN2C(N)=S)c(C)c1` (centres undefined): in the series with Entamoeba histolytica, the half-maximal inhibitory concentration (IC50) came to 1710 nM.
On to `Cc1ccc(C2CC(c3cccc(Br)c3)=NN2c2nc3nc4ccccc4nc3s2)cc1` (centres undefined), for which the selectivity ratio in series [1] is above 600. Further, the half-inhibitory concentration (IC50) in series [2] was above 60 µM; in the series with Entamoeba histolytica it was 100 nM.
Regarding `Cc1cc(C)c(C2CC(c3cccc(Br)c3)=NN2c2nc3nc4ccccc4nc3s2)c(C)c1` (centres undefined), the selectivity ratio in series [1] was above 46.5. In addition, the IC50 is above 60 µM in series [2] and 1290 nM in the series with Entamoeba histolytica.
In the series with Entamoeba histolytica, `O=C(/C=C/c1ccccc1Cl)c1cccc(Br)c1` yielded an IC50 of 2230 nM.
`Cc1ncc([N+](=O)[O-])n1CCO` [METRONIDAZOLE]: the selectivity ratio in series [1] is above 55.5. Also, in series [2], the IC50 was above 100 µM.
For `Cc1ccc(C2CC(c3cccc(Br)c3)=NN2C(N)=S)cc1` (centres undefined), the IC50 in the series on Entamoeba histolytica worked out at 4380 nM. That is a single-digit micromolar value.
Regarding `Clc1cccc(C2CC(c3cccc(Br)c3)=NN2c2nc3nc4ccccc4nc3s2)c1Cl` (centres undefined), the selectivity ratio in series [1] is above 85.7. In addition, the half-inhibitory concentration (IC50) in series [2] is above 60 µM; in the series on Entamoeba histolytica, 700 nM.
The compound `CC(C)c1ccccc1/C=C/C(=O)c1cccc(Br)c1` displayed a half-inhibitory concentration (IC50) in the series with Entamoeba histolytica of 1920 nM.
As to `Brc1cccc(C2=NN(c3nc4nc5ccccc5nc4s3)C(c3ccccc3)C2)c1` (centres undefined), in series [1], the selectivity ratio is above 428. The IC50 is above 60 µM in series [2] and 140 nM in the series on Entamoeba histolytica.
In turn, `O=C(/C=C/c1ccc(Cl)cc1Cl)c1cccc(Br)c1` gave an IC50 in the series on Entamoeba histolytica of 1110 nM.
On the same count and under the same terms, in the case of `NC(=S)N1N=C(c2cccc(Br)c2)CC1c1ccccc1Cl` (centres undefined) it was 1900 nM.
With `CCc1ccccc1C1CC(c2cccc(Br)c2)=NN1c1nc2nc3ccccc3nc2s1` (centres undefined), in series [1], the selectivity ratio is above 24.1. In addition, the IC50 in series [2] is above 60 µM; in the series with Entamoeba histolytica, 2490 nM.
`Cc1cc(C)c(/C=C/C(=O)c2cccc(Br)c2)c(C)c1` registered a half-inhibitory concentration (IC50) in the series with Entamoeba histolytica of 1800 nM.
